Measurements published in ChEMBL document CHEMBL4371052, “Diarylcarbonates are a new class of deubiquitinating enzyme inhibitor” (Bioorg Med Chem Lett, 2019).
Calls of active or inactive are those of the source. The rule behind the calls is not given here.

Tests used:
[1] = target: Ubiquitin carboxyl-terminal hydrolase 15 (Homo sapiens) (UniProt Q9Y4E8); test: Inhibition of USP15 in HEK293T cell lysates at 25 uM using HA-tagged vinyl-sulfone as substrate measured after 2 to 30 mins by Western blot analysis; assay type: subcellular; details: Lysate
Outline: (§1)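 HEK 293T lysate (1.5 mg/ml) given compound (25 μM) or DMSO at the same time as HA-Ub-VS (1.5 μM). Aliquots withdrawn over time were run on SDS-PAGE and immunoblotted for HA.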

[2] = target: Ubiquitin carboxyl-terminal hydrolase 7 (Homo sapiens) (UniProt Q93009); test: Inhibition of USP7 in HEK293T cell lysates assessed as ratio of HA-Ub-VS modified USP7 to total USP7 at 100 uM using HA-Ub vinyl-sulfone as substrate preincubated for 19 to 60 mins followed by substrate addition and measured after 19 to 25 mins by Western blot analysis (reference value: 0.5); assay type: subcellular; details: Lysate
Chain of Ubiquitin carboxyl-terminal hydrolase 7 (Homo sapiens) (Q93009 whole entry, looked up, the tested form may be a part): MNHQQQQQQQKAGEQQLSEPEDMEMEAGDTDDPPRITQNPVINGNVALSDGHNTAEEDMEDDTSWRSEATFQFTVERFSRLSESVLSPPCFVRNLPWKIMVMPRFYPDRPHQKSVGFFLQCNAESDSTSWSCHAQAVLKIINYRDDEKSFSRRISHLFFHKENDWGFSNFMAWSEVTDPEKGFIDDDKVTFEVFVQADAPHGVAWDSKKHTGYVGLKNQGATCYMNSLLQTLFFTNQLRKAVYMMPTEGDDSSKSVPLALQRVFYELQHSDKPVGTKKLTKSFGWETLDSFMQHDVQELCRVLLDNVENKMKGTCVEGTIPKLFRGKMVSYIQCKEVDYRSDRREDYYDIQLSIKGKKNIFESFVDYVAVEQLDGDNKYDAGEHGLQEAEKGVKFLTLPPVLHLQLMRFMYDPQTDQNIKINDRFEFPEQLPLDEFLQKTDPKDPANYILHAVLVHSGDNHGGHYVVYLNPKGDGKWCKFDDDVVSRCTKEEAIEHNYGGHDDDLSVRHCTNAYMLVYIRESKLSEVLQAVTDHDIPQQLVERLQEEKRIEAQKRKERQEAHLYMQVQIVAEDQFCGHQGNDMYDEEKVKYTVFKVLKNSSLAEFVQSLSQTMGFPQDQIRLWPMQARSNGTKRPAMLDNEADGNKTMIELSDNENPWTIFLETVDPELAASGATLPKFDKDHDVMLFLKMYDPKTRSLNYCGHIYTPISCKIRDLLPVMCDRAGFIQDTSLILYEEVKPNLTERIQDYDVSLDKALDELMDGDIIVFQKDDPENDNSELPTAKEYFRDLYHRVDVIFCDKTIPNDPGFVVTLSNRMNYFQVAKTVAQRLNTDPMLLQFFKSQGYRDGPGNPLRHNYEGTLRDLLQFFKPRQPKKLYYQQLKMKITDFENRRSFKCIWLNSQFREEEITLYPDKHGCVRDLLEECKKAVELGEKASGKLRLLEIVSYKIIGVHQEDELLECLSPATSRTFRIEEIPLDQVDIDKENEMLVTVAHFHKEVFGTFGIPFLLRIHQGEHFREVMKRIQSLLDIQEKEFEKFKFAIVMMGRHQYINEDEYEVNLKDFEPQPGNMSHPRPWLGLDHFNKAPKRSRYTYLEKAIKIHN
Outline: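 HEK 293T lysate incubated with compound, then treated with HA-Ub-VS. Samples were run on SDS-PAGE and blotted with anti-USP7, and the probe-modified USP7 band was distinguished from unmodified USP7.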

[3] = target: 26S proteasome (Homo sapiens) (UniProt Q99460+P49721+P20618+P28074+P28062+P28065+P28072+O00487+P25786+P25787+P25788+P25789+P28066+P60900+O14818+Q8TAA3+P40306+A5LHX3+P49720+P28070+Q99436+Q16186+P35998+P62191+P43686+P62333+P17980+P62195+Q13200+O43242+O00232+O00231+Q15008+P51665+Q9UNM6+P55036+P48556+P60896); test: Inhibition of 26S proteasome in HEK293T cells expressing GFP-fused Ub G76V mutant assessed as increase in GFP fluorescence; assay type: cell-based
Outline: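 HEK 293T cells expressing G76V Ub-GFP, a fusion uncleavable by DUBs that reports ubiquitin-proteasome flux, treated with compound. GFP fluorescence was the read-out, with bortezomib as proteasome-inhibitor reference.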

[4] = target: Ubiquitin carboxyl-terminal hydrolase 9X (Homo sapiens) (UniProt Q93008); test: Inhibition of USP9x in HEK293T cell lysates assessed as enzyme recovery at 250 uM using HA-tagged vinyl-sulfone as substrate preincubated for 40 mins followed by 10-fold dilution and subsequent substrate addition measured up to 2 hrs by Western blot analysis; assay type: subcellular; details: Lysate
Chain of Ubiquitin carboxyl-terminal hydrolase 9X (Homo sapiens) (Q93008 whole entry, the tested form may be a part): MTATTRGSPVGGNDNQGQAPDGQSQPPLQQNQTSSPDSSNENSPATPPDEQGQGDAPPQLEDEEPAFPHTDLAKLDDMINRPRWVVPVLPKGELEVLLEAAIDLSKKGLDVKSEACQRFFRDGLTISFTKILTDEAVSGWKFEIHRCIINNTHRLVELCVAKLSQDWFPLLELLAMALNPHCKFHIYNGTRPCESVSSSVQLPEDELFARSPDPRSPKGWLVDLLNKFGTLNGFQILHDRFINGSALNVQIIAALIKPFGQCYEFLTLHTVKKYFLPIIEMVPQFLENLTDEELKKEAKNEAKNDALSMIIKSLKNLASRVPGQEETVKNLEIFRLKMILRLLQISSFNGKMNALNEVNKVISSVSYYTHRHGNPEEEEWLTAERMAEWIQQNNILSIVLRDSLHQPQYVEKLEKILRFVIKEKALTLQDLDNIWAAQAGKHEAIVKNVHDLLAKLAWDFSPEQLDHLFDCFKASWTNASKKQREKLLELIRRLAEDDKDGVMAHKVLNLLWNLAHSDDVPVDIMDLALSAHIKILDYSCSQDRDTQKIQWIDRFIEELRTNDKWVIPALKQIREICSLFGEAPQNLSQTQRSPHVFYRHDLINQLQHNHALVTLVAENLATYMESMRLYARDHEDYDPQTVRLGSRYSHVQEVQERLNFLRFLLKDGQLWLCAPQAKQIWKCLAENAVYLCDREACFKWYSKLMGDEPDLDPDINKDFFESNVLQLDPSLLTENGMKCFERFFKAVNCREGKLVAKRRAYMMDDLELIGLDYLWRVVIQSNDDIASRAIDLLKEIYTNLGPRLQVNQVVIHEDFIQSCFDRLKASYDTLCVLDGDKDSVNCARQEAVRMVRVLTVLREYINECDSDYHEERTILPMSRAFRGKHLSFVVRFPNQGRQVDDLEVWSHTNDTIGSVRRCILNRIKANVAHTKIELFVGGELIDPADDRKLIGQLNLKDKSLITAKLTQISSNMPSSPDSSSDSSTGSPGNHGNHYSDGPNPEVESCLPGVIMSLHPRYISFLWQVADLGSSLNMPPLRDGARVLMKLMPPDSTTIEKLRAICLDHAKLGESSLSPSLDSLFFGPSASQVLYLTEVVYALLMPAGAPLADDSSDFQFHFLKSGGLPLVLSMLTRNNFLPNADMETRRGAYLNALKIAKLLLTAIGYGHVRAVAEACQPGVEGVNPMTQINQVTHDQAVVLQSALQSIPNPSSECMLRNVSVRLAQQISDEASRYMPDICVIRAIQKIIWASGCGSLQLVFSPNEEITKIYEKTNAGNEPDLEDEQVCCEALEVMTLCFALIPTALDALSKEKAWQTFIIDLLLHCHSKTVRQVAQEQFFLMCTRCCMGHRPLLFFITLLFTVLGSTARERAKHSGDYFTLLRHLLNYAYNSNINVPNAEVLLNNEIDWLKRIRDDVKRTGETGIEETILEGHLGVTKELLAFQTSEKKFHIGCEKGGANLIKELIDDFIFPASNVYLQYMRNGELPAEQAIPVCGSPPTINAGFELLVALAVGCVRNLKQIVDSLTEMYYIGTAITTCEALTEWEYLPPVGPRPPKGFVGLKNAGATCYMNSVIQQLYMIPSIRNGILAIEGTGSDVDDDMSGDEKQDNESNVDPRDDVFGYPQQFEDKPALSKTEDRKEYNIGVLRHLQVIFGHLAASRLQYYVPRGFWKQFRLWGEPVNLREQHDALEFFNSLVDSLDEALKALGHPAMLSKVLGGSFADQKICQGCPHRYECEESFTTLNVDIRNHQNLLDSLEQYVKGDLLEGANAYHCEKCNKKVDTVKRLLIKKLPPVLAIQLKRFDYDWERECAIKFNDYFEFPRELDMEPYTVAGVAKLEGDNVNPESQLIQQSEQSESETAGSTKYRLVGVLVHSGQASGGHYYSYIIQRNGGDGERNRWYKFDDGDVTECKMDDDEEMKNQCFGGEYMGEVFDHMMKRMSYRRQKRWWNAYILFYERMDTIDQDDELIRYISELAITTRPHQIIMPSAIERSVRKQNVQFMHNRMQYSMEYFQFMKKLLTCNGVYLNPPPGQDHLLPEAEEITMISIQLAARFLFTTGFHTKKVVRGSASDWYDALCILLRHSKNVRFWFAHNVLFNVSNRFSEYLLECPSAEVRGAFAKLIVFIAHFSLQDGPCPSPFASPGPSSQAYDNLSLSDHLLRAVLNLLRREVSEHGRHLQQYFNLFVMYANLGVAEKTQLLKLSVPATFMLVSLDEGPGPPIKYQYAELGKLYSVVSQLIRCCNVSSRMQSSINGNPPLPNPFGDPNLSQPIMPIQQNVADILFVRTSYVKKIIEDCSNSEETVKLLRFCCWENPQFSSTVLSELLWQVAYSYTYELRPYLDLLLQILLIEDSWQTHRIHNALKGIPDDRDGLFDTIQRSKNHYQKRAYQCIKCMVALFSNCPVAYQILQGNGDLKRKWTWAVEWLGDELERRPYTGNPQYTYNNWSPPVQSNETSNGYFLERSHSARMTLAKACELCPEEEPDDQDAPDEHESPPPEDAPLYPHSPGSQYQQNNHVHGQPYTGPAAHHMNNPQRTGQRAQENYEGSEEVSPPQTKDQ

[5] = target: Ubiquitin carboxyl-terminal hydrolase 9X (Homo sapiens) (UniProt Q93008); test: Inhibition of USP9x in HEK293T cell lysates at 25 uM using HA-tagged vinyl-sulfone as substrate measured after 2 to 30 mins by Western blot analysis; assay type: subcellular; details: Lysate; outline: as §1
[6] = target: Ubiquitin carboxyl-terminal hydrolase 7 (Homo sapiens) (UniProt Q93009); test: Inhibition of USP7 in human MCF7 cells assessed as increase in p53 expression after 4 to 48 hrs by Western blot analysis; assay type: cell-based
[7] = target: Ubiquitin carboxyl-terminal hydrolase 9X (Homo sapiens) (UniProt Q93008); test: Inhibition of recombinant His6-tagged USP9x catalytic domain (unknown origin) assessed as association constant using Ub-AMC as substrate by fluorescence assay
K562 [8] = test: Cell cycle arrest in human K562 cells assessed as increase in accumulation at sub G1-phase after 24 hrs by propidium iodide staining based flow cytometry; assay type: functional
Outline: (§2)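 K562 cells exposed to compound for 24 h, then analysed for cell cycle by FACS. Sub-G1 cells were counted as apoptotic, with the G1 fraction reported separately.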

K562 [9] = test: Cell cycle arrest in human K562 cells assessed as increase in accumulation at G1-phase after 24 hrs by propidium iodide staining based flow cytometry; assay type: functional; outline: as §2
[10] = target: Ubiquitin carboxyl-terminal hydrolase 28 (Homo sapiens) (UniProt Q96RU2); test: Inhibition of USP28 in HEK293T cell lysates at 25 uM using HA-tagged vinyl-sulfone as substrate measured after 2 to 30 mins by Western blot analysis; assay type: subcellular; details: Lysate; outline: as §1
Chain of Ubiquitin carboxyl-terminal hydrolase 28 (Homo sapiens) (Q96RU2 whole entry): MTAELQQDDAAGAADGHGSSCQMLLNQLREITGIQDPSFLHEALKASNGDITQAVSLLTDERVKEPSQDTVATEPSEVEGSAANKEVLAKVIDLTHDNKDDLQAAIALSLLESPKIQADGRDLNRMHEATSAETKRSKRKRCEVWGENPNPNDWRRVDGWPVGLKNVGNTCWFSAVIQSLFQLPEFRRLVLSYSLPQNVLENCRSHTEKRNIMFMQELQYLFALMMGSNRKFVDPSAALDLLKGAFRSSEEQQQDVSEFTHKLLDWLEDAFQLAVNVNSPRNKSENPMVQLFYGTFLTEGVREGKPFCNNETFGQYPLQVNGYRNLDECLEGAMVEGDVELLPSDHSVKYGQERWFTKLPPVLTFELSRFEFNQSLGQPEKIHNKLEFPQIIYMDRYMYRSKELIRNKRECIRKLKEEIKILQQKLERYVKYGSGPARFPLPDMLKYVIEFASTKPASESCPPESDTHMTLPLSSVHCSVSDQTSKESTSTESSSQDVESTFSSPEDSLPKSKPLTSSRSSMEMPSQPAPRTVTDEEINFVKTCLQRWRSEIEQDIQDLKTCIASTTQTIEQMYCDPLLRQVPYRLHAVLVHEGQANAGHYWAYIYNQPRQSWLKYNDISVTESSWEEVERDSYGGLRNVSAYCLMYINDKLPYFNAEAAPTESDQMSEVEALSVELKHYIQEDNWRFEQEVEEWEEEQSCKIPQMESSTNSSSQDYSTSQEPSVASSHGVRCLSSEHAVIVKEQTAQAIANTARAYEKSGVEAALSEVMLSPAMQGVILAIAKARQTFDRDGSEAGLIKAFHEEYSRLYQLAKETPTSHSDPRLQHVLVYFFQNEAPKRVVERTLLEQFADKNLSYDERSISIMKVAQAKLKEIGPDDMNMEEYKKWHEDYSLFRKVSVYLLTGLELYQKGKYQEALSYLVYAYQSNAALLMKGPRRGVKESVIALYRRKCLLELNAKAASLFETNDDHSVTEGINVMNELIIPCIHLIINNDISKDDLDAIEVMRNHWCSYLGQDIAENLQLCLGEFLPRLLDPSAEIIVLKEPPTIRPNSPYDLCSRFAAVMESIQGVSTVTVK

[11] = target: T1, Ubiquitin carboxyl-terminal hydrolase 8 (Homo sapiens) (UniProt P40818); test: Inhibition of USP8 in HEK293T cell lysates at 25 uM using HA-tagged vinyl-sulfone as substrate preincubated for 19 to 60 mins followed by substrate addition and measured after 19 to 25 mins by Western blot analysis; assay type: subcellular; details: Lysate
T1 sequence (whole entry): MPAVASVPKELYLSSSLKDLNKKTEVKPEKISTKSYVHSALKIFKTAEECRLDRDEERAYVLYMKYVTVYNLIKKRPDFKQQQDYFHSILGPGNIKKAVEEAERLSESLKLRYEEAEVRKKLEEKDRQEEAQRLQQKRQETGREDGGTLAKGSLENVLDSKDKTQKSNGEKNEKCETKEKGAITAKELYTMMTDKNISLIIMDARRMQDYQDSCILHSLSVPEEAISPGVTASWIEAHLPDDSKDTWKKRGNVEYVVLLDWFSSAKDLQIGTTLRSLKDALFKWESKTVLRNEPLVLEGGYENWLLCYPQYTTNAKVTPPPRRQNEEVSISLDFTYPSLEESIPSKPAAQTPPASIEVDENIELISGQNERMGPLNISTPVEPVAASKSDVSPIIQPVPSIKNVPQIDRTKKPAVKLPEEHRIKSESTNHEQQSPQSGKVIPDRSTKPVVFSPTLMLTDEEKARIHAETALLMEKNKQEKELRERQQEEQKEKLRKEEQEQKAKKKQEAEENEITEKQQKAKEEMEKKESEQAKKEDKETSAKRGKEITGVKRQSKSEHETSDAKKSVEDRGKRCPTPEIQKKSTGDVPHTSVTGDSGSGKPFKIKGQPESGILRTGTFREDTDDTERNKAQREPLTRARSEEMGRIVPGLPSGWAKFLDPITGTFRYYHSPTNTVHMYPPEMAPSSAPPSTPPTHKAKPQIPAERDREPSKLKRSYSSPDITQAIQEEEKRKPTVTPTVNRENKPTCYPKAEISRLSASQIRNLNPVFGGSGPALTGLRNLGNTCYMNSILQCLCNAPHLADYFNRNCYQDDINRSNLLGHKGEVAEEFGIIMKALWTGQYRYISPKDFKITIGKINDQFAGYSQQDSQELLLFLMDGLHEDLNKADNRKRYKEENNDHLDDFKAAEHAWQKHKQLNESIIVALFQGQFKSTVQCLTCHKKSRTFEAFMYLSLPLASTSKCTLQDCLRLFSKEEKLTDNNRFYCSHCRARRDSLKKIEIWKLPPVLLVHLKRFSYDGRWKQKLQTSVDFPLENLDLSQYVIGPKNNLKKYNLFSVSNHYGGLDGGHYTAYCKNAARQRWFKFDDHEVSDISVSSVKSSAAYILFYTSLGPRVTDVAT

[12] = target: Ubiquitin carboxyl-terminal hydrolase 7 (Homo sapiens) (UniProt Q93009); test: Inhibition of USP7 in human MCF7 cells assessed as decrease in Mdm2 expression at 25 uM after 4 hrs by Western blot analysis; assay type: cell-based
Outline: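 MCF7 cells treated with compound for 4 h. Mdm2, p53 and p21 levels were determined by immunoblotting.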

[13] = target: Ubiquitin carboxyl-terminal hydrolase 7 (Homo sapiens) (UniProt Q93009); test: Inhibition of USP7 in HEK293T cell lysates at 25 uM using HA-tagged vinyl-sulfone as substrate measured after 2 to 30 mins by Western blot analysis; assay type: subcellular; details: Lysate; outline: as §1
[14] = target: T1, Ubiquitin carboxyl-terminal hydrolase 8 (Homo sapiens); test: Inhibition of USP8 in HEK293T cell lysates at 25 uM using HA-tagged vinyl-sulfone as substrate measured after 2 to 30 mins by Western blot analysis; assay type: subcellular; details: Lysate; outline: as §1
[15] = target: Pancreatic elastase (Sus scrofa) (UniProt P08419+P00772); test: Inhibition of porcine pancreatic elastase; assay type: protein assay

NCc1ccc(OC(=O)Oc2ccc3ccccc3c2)cc1
inhibition [1]: inactive | Ratio [2]: 0.3 | inhibition [3]: inactive | inhibition [4]: inactive | inhibition [5]: inactive | Activity [6]: Active | K [7]: 49 M⁻¹ s⁻¹ | Activity (K562 [8]): Dose-dependent effect | Activity (K562 [9]): Dose-dependent effect | inhibition [10]: inactive | inhibition [11]: Active | inhibition [12]: Active | inhibition [13]: inactive | inhibition [14]: inactive | inhibition [15]: inactive
